Experimental data reported in ChEMBL document CHEMBL5058577, “EUbOPEN Chemogenomics Library 2 (Multiplex)” (2022).

System: HEK-293T
Assay: Multiplex assay against HEK293T
Assay type: toxicity, cell-based
Conditions: human
How it was run: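 Cells were classed with CellPathfinder machine-learning gating, first as Hoechst high-intensity objects or normal cells, then (normal cells) as healthy, pyknosed or fragmented nuclei, and finally (pyknosed cells) as mitotic or apoptotic. Staining of live cells at seeding used Hoechst33342, BioTracker Green Microtubule Cytoskeleton Dye, MitoTracker Red and Annexin V Alexa Fluor 680, with imaging on a CQ1 microscope at 37°C and 5% CO2 after compound addition. Tubulin, mitochondrial-mass and membrane-permeability phenotypes are per cents of healthy-nucleus cells.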

[1] = 12 h, 1 µM, compound concentration 1 uM, replicate 1
[2] = 12 h, 1 µM, compound concentration 1 uM, replicate 2
[3] = 12 h, 10 µM, compound concentration 10 uM, replicate 1
[4] = 12 h, 10 µM, compound concentration 10 uM, replicate 2
[5] = 24 h, 1 µM, compound concentration 1 uM, replicate 1
[6] = 24 h, 1 µM, compound concentration 1 uM, replicate 2
[7] = 24 h, 10 µM, compound concentration 10 uM, replicate 1
[8] = 24 h, 10 µM, compound concentration 10 uM, replicate 2
[9] = 48 h, 1 µM, compound concentration 1 uM, replicate 1
[10] = 48 h, 1 µM, compound concentration 1 uM, replicate 2
[11] = 48 h, 10 µM, compound concentration 10 uM, replicate 1
[12] = 48 h, 10 µM, compound concentration 10 uM, replicate 2

SMILES: C=CCN1C[C@H](C(=O)N(CCCN(C)C)C(=O)NCC)C[C@@H]2c3cccc4[nH]cc(c34)C[C@H]21 [CABERGOLINE]
- Population Apoptotic (%) [1]: 36%
- Population Fragmented Nuclei (%) [1]: 4%
- Population Healthy Nuclei (%) [1]: 76%
- Population Hoechst High Intensity Objects (%) [1]: 8%
- Population Membrane Permeable-Phenotype (%) [1]: 0%
- Population Mitochondria Different-Phenotype (%) [1]: 51%
- Population Mitotic Cells (%) [1]: 63%
- Population Normal (%) [1]: 91%
- Population Pyknosed Nuclei (%) [1]: 18%
- Population Tubulin-Different-Phenotype (%) [1]: 41%
- Total Cell Count [1]: 370
- Population Apoptotic (%) [2]: 37%
- Population Fragmented Nuclei (%) [2]: 5%
- Population Healthy Nuclei (%) [2]: 79%
- Population Mitochondria Different-Phenotype (%) [2]: 68%
- Population Mitotic Cells (%) [2]: 62%
- Population Pyknosed Nuclei (%) [2]: 14%
- Population Tubulin-Different-Phenotype (%) [2]: 24%
- Total Cell Count [2]: 322
- Population Apoptotic (%) [3]: 53%
- Population Fragmented Nuclei (%) [3]: 8%
- Population Healthy Nuclei (%) [3]: 76%
- Population Hoechst High Intensity Objects (%) [3]: 12%
- Population Membrane Permeable-Phenotype (%) [3]: 0%
- Population Mitochondria Different-Phenotype (%) [3]: 65%
- Population Mitotic Cells (%) [3]: 46%
- Population Normal (%) [3]: 87%
- Population Pyknosed Nuclei (%) [3]: 14%
- Population Tubulin-Different-Phenotype (%) [3]: 54%
- Total Cell Count [3]: 438
- Population Apoptotic (%) [4]: 60%
- Population Fragmented Nuclei (%) [4]: 6%
- Population Healthy Nuclei (%) [4]: 78%
- Population Hoechst High Intensity Objects (%) [4]: 8%
- Population Mitochondria Different-Phenotype (%) [4]: 81%
- Population Mitotic Cells (%) [4]: 40%
- Population Normal (%) [4]: 91%
- Population Tubulin-Different-Phenotype (%) [4]: 55%
- Total Cell Count [4]: 371
- Population Apoptotic (%) [5]: 43%
- Population Fragmented Nuclei (%) [5]: 9%
- Population Healthy Nuclei (%) [5]: 80%
- Population Hoechst High Intensity Objects (%) [5]: 4%
- Population Membrane Permeable-Phenotype (%) [5]: 1%
- Population Mitochondria Different-Phenotype (%) [5]: 29%
- Population Mitotic Cells (%) [5]: 56%
- Population Normal (%) [5]: 95%
- Population Pyknosed Nuclei (%) [5]: 10%
- Population Tubulin-Different-Phenotype (%) [5]: 20%
- Total Cell Count [5]: 512
- Population Apoptotic (%) [6]: 40%
- Population Fragmented Nuclei (%) [6]: 6%
- Population Healthy Nuclei (%) [6]: 83%
- Population Hoechst High Intensity Objects (%) [6]: 6%
- Population Membrane Permeable-Phenotype (%) [6]: 0%
- Population Mitochondria Different-Phenotype (%) [6]: 46%
- Population Mitotic Cells (%) [6]: 59%
- Population Normal (%) [6]: 93%
- Population Pyknosed Nuclei (%) [6]: 9%
- Population Tubulin-Different-Phenotype (%) [6]: 19%
- Total Cell Count [6]: 406
- Population Apoptotic (%) [7]: 37%
- Population Fragmented Nuclei (%) [7]: 10%
- Population Healthy Nuclei (%) [7]: 77%
- Population Hoechst High Intensity Objects (%) [7]: 8%
- Population Membrane Permeable-Phenotype (%) [7]: 0%
- Population Mitochondria Different-Phenotype (%) [7]: 51%
- Population Mitotic Cells (%) [7]: 62%
- Population Normal (%) [7]: 91%
- Population Pyknosed Nuclei (%) [7]: 11%
- Population Tubulin-Different-Phenotype (%) [7]: 48%
- Total Cell Count [7]: 556
- Population Apoptotic (%) [8]: 42%
- Population Healthy Nuclei (%) [8]: 79%
- Population Hoechst High Intensity Objects (%) [8]: 12%
- Population Mitochondria Different-Phenotype (%) [8]: 64%
- Population Mitotic Cells (%) [8]: 57%
- Population Normal (%) [8]: 87%
- Population Pyknosed Nuclei (%) [8]: 9%
- Population Tubulin-Different-Phenotype (%) [8]: 43%
- Total Cell Count [8]: 425
- Population Apoptotic (%) [9]: 13%
- Population Fragmented Nuclei (%) [9]: 12%
- Population Healthy Nuclei (%) [9]: 80%
- Population Hoechst High Intensity Objects (%) [9]: 4%
- Population Membrane Permeable-Phenotype (%) [9]: 1%
- Population Mitochondria Different-Phenotype (%) [9]: 21%
- Population Mitotic Cells (%) [9]: 86%
- Population Normal (%) [9]: 95%
- Population Pyknosed Nuclei (%) [9]: 7%
- Population Tubulin-Different-Phenotype (%) [9]: 16%
- Total Cell Count [9]: 763
- Population Apoptotic (%) [10]: 35%
- Population Fragmented Nuclei (%) [10]: 11%
- Population Healthy Nuclei (%) [10]: 81%
- Population Hoechst High Intensity Objects (%) [10]: 3%
- Population Mitochondria Different-Phenotype (%) [10]: 23%
- Population Mitotic Cells (%) [10]: 65%
- Population Normal (%) [10]: 96%
- Population Pyknosed Nuclei (%) [10]: 6%
- Population Tubulin-Different-Phenotype (%) [10]: 10%
- Total Cell Count [10]: 633
- Population Apoptotic (%) [11]: 26%
- Population Fragmented Nuclei (%) [11]: 13%
- Population Healthy Nuclei (%) [11]: 76%
- Population Hoechst High Intensity Objects (%) [11]: 5%
- Population Membrane Permeable-Phenotype (%) [11]: 0%
- Population Mitochondria Different-Phenotype (%) [11]: 35%
- Population Mitotic Cells (%) [11]: 73%
- Population Normal (%) [11]: 94%
- Population Pyknosed Nuclei (%) [11]: 9%
- Population Tubulin-Different-Phenotype (%) [11]: 25%
- Total Cell Count [11]: 786
- Population Apoptotic (%) [12]: 43%
- Population Fragmented Nuclei (%) [12]: 10%
- Population Healthy Nuclei (%) [12]: 82%
- Population Hoechst High Intensity Objects (%) [12]: 6%
- Population Mitochondria Different-Phenotype (%) [12]: 32%
- Population Mitotic Cells (%) [12]: 56%
- Population Normal (%) [12]: 93%
- Population Pyknosed Nuclei (%) [12]: 6%
- Population Tubulin-Different-Phenotype (%) [12]: 20%
- Total Cell Count [12]: 676
